Assay results reported in publication PMC4415995 (Advances in Therapy, 2015).

Tested on: Japanese patients with T2DM
Experiment: Clinical laboratory tests and vital signs, 7-day once-daily dosing
Format: in vivo, human
Procedure, shortened: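 Randomized, single-blind, placebo-controlled, parallel-group study in Japanese T2DM outpatients (HbA1c 6.9–10.5%, FPG ≥126 mg/dL, stable diet 4 weeks, age 20–74 y). Test compound 0.5, 1, 2.5 or 5 mg or placebo was given orally once daily for 7 days before breakfast. Safety set was all dosed patients. AEs were coded in MedDRA 12.1 and graded mild/moderate/severe, with drug relation judged by the investigator. Labs, vital signs, body weight and ECG were also recorded.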

CCOc1ccc(Cc2cc([C@@H]3S[C@H](CO)[C@@H](O)[C@H](O)[C@H]3O)c(OC)cc2C)cc1 [Luseogliflozin, (1S)-1,5-anhydro-1-[5-(4-ethoxybenzyl)-2-methoxy-4-methylphenyl]-1-thio-D-glucitol]
Cystatin C, change from baseline (0.5 mg OD, Day 1): -0.040 ± 0.018 mg/L | DBP, change from baseline (0.5 mg OD, Day 1): 3.0 ± 5.2 mmHg | Hematocrit, change from baseline (0.5 mg OD, Day 1): −1.14 ± 0.73% | SBP, change from baseline (0.5 mg OD, Day 1): −1.7 ± 6.0 mmHg | Serum calcium, change from baseline (0.5 mg OD, Day 1): -0.19 ± 0.12 mg/dL | Serum phosphorus, change from baseline (0.5 mg OD, Day 1): 0.30 ± 0.40 mg/dL | Urinary NAG, change from baseline (0.5 mg OD, Day 1): −0.31 ± 0.67 U/L | Urinary calcium, change from baseline (0.5 mg OD, Day 1): 0.01 ± 0.04 g/day | Urinary phosphorus, change from baseline (0.5 mg OD, Day 1): -0.13 ± 0.10 g/day | Urinary type IV collagen, change from baseline (0.5 mg OD, Day 1): −0.40 ± 1.08 μg/g creatinine | Urinary uric acid, change from baseline (0.5 mg OD, Day 1): 0.04 ± 0.05 g/day | Urinary β2-microglobulin, change from baseline (0.5 mg OD, Day 1): -12.4 ± 25.2 µg/L | Cystatin C, change from baseline (0.5 mg OD, Day 7): -0.067 ± 0.029 mg/L | DBP, change from baseline (0.5 mg OD, Day 7): 3.1 ± 3.8 mmHg | Hematocrit, change from baseline (0.5 mg OD, Day 7): −2.20 ± 0.95% | SBP, change from baseline (0.5 mg OD, Day 7): −5.9 ± 3.8 mmHg | Serum calcium, change from baseline (0.5 mg OD, Day 7): -0.24 ± 0.05 mg/dL | Serum phosphorus, change from baseline (0.5 mg OD, Day 7): 0.16 ± 0.40 mg/dL | Urinary NAG, change from baseline (0.5 mg OD, Day 7): −0.06 ± 0.80 U/L | Urinary calcium, change from baseline (0.5 mg OD, Day 7): 0.01 ± 0.04 g/day | Urinary phosphorus, change from baseline (0.5 mg OD, Day 7): -0.04 ± 0.13 g/day | Urinary type IV collagen, change from baseline (0.5 mg OD, Day 7): −0.21 ± 1.25 μg/g creatinine | Urinary uric acid, change from baseline (0.5 mg OD, Day 7): -0.01 ± 0.07 g/day | Urinary β2-microglobulin, change from baseline (0.5 mg OD, Day 7): -7.4 ± 27.1 µg/L | Cystatin C, change from baseline (1 mg OD, Day 1): 0.005 ± 0.077 mg/L | DBP, change from baseline (1 mg OD, Day 1): 0.4 ± 4.9 mmHg | Hematocrit, change from baseline (1 mg OD, Day 1): −1.26 ± 0.86% | SBP, change from baseline (1 mg OD, Day 1): 3.5 ± 9.6 mmHg | Serum calcium, change from baseline (1 mg OD, Day 1): -0.19 ± 0.16 mg/dL | Serum phosphorus, change from baseline (1 mg OD, Day 1): 0.57 ± 0.32 mg/dL | Urinary NAG, change from baseline (1 mg OD, Day 1): −0.33 ± 0.99 U/L | Urinary calcium, change from baseline (1 mg OD, Day 1): 0.00 ± 0.00 g/day | Urinary phosphorus, change from baseline (1 mg OD, Day 1): -0.13 ± 0.10 g/day | Urinary type IV collagen, change from baseline (1 mg OD, Day 1): −0.44 ± 0.61 μg/g creatinine | Urinary uric acid, change from baseline (1 mg OD, Day 1): 0.08 ± 0.07 g/day | Urinary β2-microglobulin, change from baseline (1 mg OD, Day 1): -8.5 ± 31.3 µg/L | Cystatin C, change from baseline (1 mg OD, Day 7): -0.061 ± 0.043 mg/L | DBP, change from baseline (1 mg OD, Day 7): −0.8 ± 6.6 mmHg | Hematocrit, change from baseline (1 mg OD, Day 7): −2.68 ± 0.89% | SBP, change from baseline (1 mg OD, Day 7): −2.4 ± 12.8 mmHg | Serum calcium, change from baseline (1 mg OD, Day 7): -0.41 ± 0.14 mg/dL | Serum phosphorus, change from baseline (1 mg OD, Day 7): 0.20 ± 0.21 mg/dL | Urinary NAG, change from baseline (1 mg OD, Day 7): 0.73 ± 0.80 U/L | Urinary calcium, change from baseline (1 mg OD, Day 7): 0.00 ± 0.00 g/day | Urinary phosphorus, change from baseline (1 mg OD, Day 7): 0.00 ± 0.13 g/day | Urinary type IV collagen, change from baseline (1 mg OD, Day 7): 0.66 ± 1.22 μg/g creatinine | Urinary uric acid, change from baseline (1 mg OD, Day 7): -0.03 ± 0.20 g/day | Urinary β2-microglobulin, change from baseline (1 mg OD, Day 7): 17.3 ± 54.9 µg/L | Cystatin C, change from baseline (2.5 mg OD, Day 1): 0.016 ± 0.060 mg/L | DBP, change from baseline (2.5 mg OD, Day 1): −4.3 ± 5.6 mmHg | Hematocrit, change from baseline (2.5 mg OD, Day 1): −0.58 ± 1.48% | SBP, change from baseline (2.5 mg OD, Day 1): −5.6 ± 9.5 mmHg | Serum calcium, change from baseline (2.5 mg OD, Day 1): -0.15 ± 0.23 mg/dL | Serum phosphorus, change from baseline (2.5 mg OD, Day 1): 0.68 ± 0.23 mg/dL | Urinary NAG, change from baseline (2.5 mg OD, Day 1): −0.68 ± 1.33 U/L | Urinary calcium, change from baseline (2.5 mg OD, Day 1): -0.01 ± 0.04 g/day | Urinary phosphorus, change from baseline (2.5 mg OD, Day 1): -0.24 ± 0.07 g/day | Urinary type IV collagen, change from baseline (2.5 mg OD, Day 1): −0.05 ± 1.13 μg/g creatinine | Urinary uric acid, change from baseline (2.5 mg OD, Day 1): -0.01 ± 0.04 g/day | Urinary β2-microglobulin, change from baseline (2.5 mg OD, Day 1): -11.0 ± 44.9 µg/L | Cystatin C, change from baseline (2.5 mg OD, Day 7): -0.064 ± 0.054 mg/L
